MC4R ag barr = MC4R agonists recruiting beta-arrestin, primary screen, cell-based, luminescence, agonist arm of biased-ligand search; U2OS MC4R beta-arrestin complementation; percent of melanotan II response, DMSO zero; 360,000 tested, 0.98% active; activation, % at 8.9 µM;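 active means activation above a per-plate cutoff, the mean activation of sample wells on that plate plus 3 SD, cut at about 8% in these data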
Target sequence (P32245 whole entry, looked up): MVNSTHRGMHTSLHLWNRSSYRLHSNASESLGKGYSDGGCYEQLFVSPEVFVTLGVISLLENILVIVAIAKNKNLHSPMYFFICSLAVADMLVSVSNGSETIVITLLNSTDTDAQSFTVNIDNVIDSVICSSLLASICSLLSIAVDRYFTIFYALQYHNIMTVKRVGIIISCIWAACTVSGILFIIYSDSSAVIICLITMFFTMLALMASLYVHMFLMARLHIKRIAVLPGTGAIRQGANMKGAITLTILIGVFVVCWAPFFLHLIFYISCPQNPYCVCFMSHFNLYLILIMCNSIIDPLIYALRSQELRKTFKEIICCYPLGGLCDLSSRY
EP2 modulator = EP2 receptor modulators, cAMP readout, primary screen, cell-based, HTRF cAMP, PGE2 stimulation | EP2-expressing cells, cAMP HTRF FRET, PGE2 co-stimulation | induction, % at 25 µM | 260,000 tested, 0.83% active;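 active means compounds whose cAMP rise, as percent of the full-agonist control response, exceeds 60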;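 further: rat C6 glioma line stably carrying human EP2 under a CMV promoter; the protocol text gives 20 µM as final concentration; 100% = response of wells given 1 µM PGE2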
MC4R antag cAMP = MC4R antagonists of cAMP signaling, primary screen, cell-based, TR-FRET, antagonist arm of biased-ligand search | Melanocortin receptor 4 (Homo sapiens), P32245 | MC4R-expressing cells, MTII-stimulated cAMP, LANCE TR-FRET | inhibition, % at 6.5 µM | 360,000 tested, 0.48% active | AID 540295, 2011;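 active means inhibition above its plate's cutoff, the mean of tested wells on that plate plus 3 SD, cut at about 29% in these data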;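 further: 0% = Melanotan II alone and 100% = Melanotan II plus saturating MCL0020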
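Material: U2OS-MC4R stable cell line | Reagent: Melanotan II challenge after compound preincubation | Doses: One concentration, 6.5 µM nominal | Incubation: 30-min compound preincubation, 1-h Melanotan II challenge, 1-h detection, room temperature | Signal: TR-FRET cAMP assay | Replicates: One well per compound, no replicates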
Granule exo inh = LAMP-1 surface exposure blockers, TALL-104 cells – cell-based, flow cytometry, MLPCN library, primary screen; inhibition, % at 10 µM; TALL-104 LAMP-1 surface exposure; cells stimulated with thapsigargin and PMA; AID 651702, 2012; 360,000 tested, 0.66% active;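 active means inhibition above about 55%, limit read from the data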
T cell HTS = modulators of CD8 T cell-vesicle binding, primary screen, mouse 2C CD8+ T cells, flow cytometry. response (vesicle binding), % at 7 µM. 2C CD8+ T cell-vesicle binding; hits give low values. 330,000 tested, 0.068% active;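 active means response, share of CD8 T cells binding vesicles, and their 90th percentile fluorescence all below set limits, cut at about 80% in these data, passing the limit was not always enough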;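 further: values below 100% mean blocked vesicle binding to the CD8+ T cells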
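Material: murine 2C transgenic CD8+ T lymphocytes / Also added: QL9-peptide-loaded Drosophila micro-vesicles bearing Ld, ICAM-1 and B7-1 / Schedule: binding step 1.5 h, 37 °C, antibody labelling 20 min, ice / Signal: flow cytometry, PE anti-B7-1 (FL2) versus Alexa647 anti-CD8 (FL8), PFA-fixed / Evaluation: percent CD8+ FL2 mean versus row control / Benchmarks: naked versus QL9-loaded vesicles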
EP2 antag = human EP2 receptor antagonists, primary screen, TR-FRET cAMP, C6 glioma cells; C6 glioma cells expressing human EP2; cells stimulated with saturating PGE2; inhibition, % at 25 µM; 260,000 tested, 0.52% active;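 active means percent inhibition above 40 after rounding to a whole number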;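 further: rat C6 glioma host cells with rolipram phosphodiesterase inhibitor present; the protocol text gives 20 µM as final concentration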
EP2 cAMP induct = cAMP induction in EP2, EP4, beta2-AR and parental cells, confirmation, counter-screen for EP2 modulator project, cell-based, five parallel assays, C6 glioma, HEK293; shares compounds with EP2 modulator; cAMP HTRF induction; plus low (about EC15) PGE2 agonist; calls only at 20 µM (by protocol); 1,300 tested, 47% active;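 active means cAMP induction above 50% in the main assay while under 30% in all four parallel counter assays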;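 further: rat C6 glioma cells stably expressing human EP2 receptor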
* = called active by the depositor. Rows were chosen to be rich in hits. Some 2.6% of all compounds tested hit in one or more screens of this group.

For COc1ccc(Oc2cc(C(F)(F)F)nc(N(C)C)n2)cc1 the results were MC4R ag barr -2, EP2 modulator 65*, MC4R antag cAMP -1, Granule exo inh 25, T cell HTS 110, EP2 antag 7 and EP2 cAMP induct inactive.
For COC(=O)c1ccc(Cn2nnc3c(=O)[nH]c(C4CCN(S(=O)(=O)c5ccc(F)cc5)CC4)nc32)cc1 the results were MC4R ag barr -3, MC4R antag cAMP -12, Granule exo inh 7 and T cell HTS 169.
For Cc1ccc(OCCNC(=O)c2cncc(Br)c2)cc1C the results were MC4R ag barr -1, EP2 modulator -21, MC4R antag cAMP 8, Granule exo inh 4, T cell HTS 321 and EP2 antag 26.
CCc1c(C2(O)CCCCC2)[nH]c2ccc(C(=O)OC)cc12 was read as MC4R ag barr 2, MC4R antag cAMP 9, Granule exo inh 0, T cell HTS 429 and EP2 antag 6.
`C#CCn1c(S(=O)(=O)Cc2ccc(F)cc2)nc(-c2ccccc2)c1-c1ccccc1` gave MC4R ag barr 0, EP2 modulator 65*, MC4R antag cAMP 12, Granule exo inh 5, T cell HTS 71, EP2 antag 5 and EP2 cAMP induct active.
C/C(=N\N=C1\NC(=O)C(CC(=O)Nc2ccc(Cl)cc2)S1)c1ccco1 (configuration not stated) was read as MC4R ag barr 0, EP2 modulator 4, MC4R antag cAMP -3, Granule exo inh -4, T cell HTS 159 and EP2 antag 5.
Screening Cc1ccc(/C=N/N(Cc2ccccc2)c2ccccc2)o1 returned MC4R ag barr 2, EP2 modulator 69*, MC4R antag cAMP 15, Granule exo inh 5, T cell HTS 231, EP2 antag 6 and EP2 cAMP induct active.
For COc1ccc(/C=C2\C(=O)NC(=O)N(c3ccc4c(c3)OCO4)C2=O)cc1O the results were EP2 modulator -51 and EP2 antag 11.
Screening CC(C)COc1nc2ccccc2nc1C(C#N)C(=O)NC1CCCCC1 (configuration not stated) returned MC4R ag barr 2, EP2 modulator 19, MC4R antag cAMP 13, Granule exo inh -1, T cell HTS 394 and EP2 antag 16.
For O=S(=O)(c1ccc(F)cc1)c1snnc1-c1ccccc1 the results were MC4R ag barr -1, EP2 modulator 69*, MC4R antag cAMP 0, Granule exo inh 1, T cell HTS 378, EP2 antag -1 and EP2 cAMP induct active.
Screening CNC[C@H](O)c1ccc(O)c(O)c1 returned MC4R ag barr 1, EP2 modulator 86*, MC4R antag cAMP -19, Granule exo inh -7, T cell HTS 98, EP2 antag 10 and EP2 cAMP induct inactive.
Cc1nc(NC(C)c2ccccc2)c2c3c(sc2n1)CCC3 (configuration not stated) was read as MC4R ag barr 5, EP2 modulator 71*, MC4R antag cAMP -1, Granule exo inh 4, T cell HTS 367, EP2 antag 7 and EP2 cAMP induct inactive.
Screening Cc1ccc(C)c(NC(=O)CS(=O)(=O)c2c[nH]c3ccccc23)c1 returned MC4R ag barr -2, EP2 modulator 18, MC4R antag cAMP 2, Granule exo inh 0, T cell HTS 194 and EP2 antag 15.
COc1ccc(-c2nc(NC(C)=O)sc2-c2ccc(OC)cc2)cc1 was read as MC4R ag barr 5, EP2 modulator 56, MC4R antag cAMP 2, Granule exo inh 0, T cell HTS 767, EP2 antag 12 and EP2 cAMP induct inactive.

High-throughput results from PubChem.
